Experimental data taken from ChEMBL document CHEMBL2439950, “Arylamino methylene bisphosphonate derivatives as bone seeking matrix metalloproteinase inhibitors” (Bioorg Med Chem, 2013).

Assays:
[1] = molecular target: Matrix metalloproteinase-14 (Homo sapiens, UniProt P50281); assay: Inhibition of MMP14 catalytic domain (unknown origin) using Mca-Pro-Leu-Gly-Leu-Dpa-Ala-Arg-NH2 as substrate incubated for 30 mins prior to substrate addition measured after 2 to 4 hrs by fluorometric assay
Method in brief: (§1)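 Catalytic domains of MMP-8, MMP-9 or MMP-14 were preincubated 30 min at 25 °C with inhibitor (six concentrations, 0.1 nM–100 μM) in 50 mM Tris-HCl pH 7.5, 200 mM NaCl, 1 mM CaCl2, 1 μM ZnCl2, 0.05% Brij-35, 1% DMSO. Substrate was added to 2.5 μM final for 2–4 h at 37 °C, then acetic acid stop. Fluorescence read at 340/405 nm, in triplicate; IC50 fitted from percent inhibition.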

Neutrophil collagenase = Neutrophil collagenase (Homo sapiens, UniProt P22894); assay: Inhibition of MMP8 catalytic domain (unknown origin) using Mca-Pro-Leu-Gly-Leu-Dpa-Ala-Arg-NH2 as substrate incubated for 30 mins prior to substrate addition measured after 2 to 4 hrs by fluorometric assay; method in brief: as §1
Chain of Neutrophil collagenase (P22894 whole entry, the tested form may be a part): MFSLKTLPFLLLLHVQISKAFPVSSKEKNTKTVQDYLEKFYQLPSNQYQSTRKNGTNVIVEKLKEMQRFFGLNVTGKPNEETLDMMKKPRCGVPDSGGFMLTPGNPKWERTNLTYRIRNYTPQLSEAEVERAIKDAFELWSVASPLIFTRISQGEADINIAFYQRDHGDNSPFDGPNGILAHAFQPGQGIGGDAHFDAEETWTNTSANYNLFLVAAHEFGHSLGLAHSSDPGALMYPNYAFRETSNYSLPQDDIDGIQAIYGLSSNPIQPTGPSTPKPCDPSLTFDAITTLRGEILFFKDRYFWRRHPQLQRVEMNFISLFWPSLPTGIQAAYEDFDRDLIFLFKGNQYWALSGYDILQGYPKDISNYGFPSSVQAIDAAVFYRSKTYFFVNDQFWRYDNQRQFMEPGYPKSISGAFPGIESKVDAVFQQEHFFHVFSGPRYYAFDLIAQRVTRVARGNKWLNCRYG

[2] = Cytotoxicity against mouse J774A1 cells assessed as cell viability at 100 uM after 48 hrs by MTT assay; assay type: functional; conditions: J774.A1, 48 h, read-out: Activity
Method in brief: (§2)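 J774 A.1 cells were grown in DMEM and HepG2 in MEM, each with 10% FBS, penicillin, streptomycin and 2 mM L-glutamine, at 37 °C in 5% CO2. Seeded at 1-5·10^4 cells/well with half-log diluted compounds, 1% DMSO final, for 48 h. MTT was added to 0.5 mg/mL final for 3-4 h, solubilized in 50% DMSO/50% EtOH, and read at 570 nm. Background came from Triton X-100 lysed wells, and viability was taken relative to untreated controls.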

Hydroxyapatite = assay: Binding affinity to bone mineral hydroxyapatite assessed as adsorbed level at 100 uM after 2 hrs by UV-spectrophotometric analysis
Method in brief: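 Duplicate 5 ml aliquots of 100 μM bisphosphonic acid in 50 mM Tris-HCl pH 7.5, stirred with 4 mg hydroxyapatite at 37 °C for 2 h. After centrifugation (10 min, 8000 rpm) and 0.22 μm filtration, supernatant absorbance was quantified against calibration lines.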

[3] = molecular target: Matrix metalloproteinase-9 (Homo sapiens, UniProt P14780); assay: Inhibition of MMP9 catalytic domain (unknown origin) using Mca-Pro-Leu-Gly-Leu-Dpa-Ala-Arg-NH2 as substrate incubated for 30 mins prior to substrate addition measured after 2 to 4 hrs by fluorometric assay; method in brief: as §1
Chain of Matrix metalloproteinase-9 (P14780 whole entry, the tested form may be a part): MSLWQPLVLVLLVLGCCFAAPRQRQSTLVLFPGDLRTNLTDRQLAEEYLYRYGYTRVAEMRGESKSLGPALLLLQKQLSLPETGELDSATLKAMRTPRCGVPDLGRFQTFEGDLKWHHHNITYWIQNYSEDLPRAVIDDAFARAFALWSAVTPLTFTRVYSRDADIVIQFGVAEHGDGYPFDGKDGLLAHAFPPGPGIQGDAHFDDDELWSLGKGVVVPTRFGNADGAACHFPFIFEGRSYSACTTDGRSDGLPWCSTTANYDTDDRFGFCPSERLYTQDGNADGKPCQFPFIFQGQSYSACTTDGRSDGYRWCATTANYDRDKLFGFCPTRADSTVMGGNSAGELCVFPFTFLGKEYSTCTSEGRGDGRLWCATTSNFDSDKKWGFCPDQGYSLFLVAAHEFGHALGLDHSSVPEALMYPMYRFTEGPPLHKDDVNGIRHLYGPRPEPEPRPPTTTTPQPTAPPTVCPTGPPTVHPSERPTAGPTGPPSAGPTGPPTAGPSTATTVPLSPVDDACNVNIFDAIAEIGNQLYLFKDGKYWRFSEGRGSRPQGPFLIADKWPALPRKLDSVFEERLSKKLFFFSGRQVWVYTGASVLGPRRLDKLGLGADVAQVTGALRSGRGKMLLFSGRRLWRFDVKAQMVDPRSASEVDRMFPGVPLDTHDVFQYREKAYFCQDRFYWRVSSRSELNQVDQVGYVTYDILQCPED

[4] = Cytotoxicity against human HepG2 cells assessed as cell viability at 100 uM after 48 hrs by MTT assay; assay type: cell-based; conditions: read-out: Activity; method in brief: as §2
[5] = molecular target: 72 kDa type IV collagenase (Homo sapiens, UniProt P08253); assay: Inhibition of APMA-activated recombinant human MMP2 using Mca-Pro-Leu-Gly-Leu-Dpa-Ala-Arg-NH2 as substrate incubated for 30 mins prior to substrate addition measured after 2 to 4 hrs by fluorometric assay
Chain of 72 kDa type IV collagenase (P08253 whole entry): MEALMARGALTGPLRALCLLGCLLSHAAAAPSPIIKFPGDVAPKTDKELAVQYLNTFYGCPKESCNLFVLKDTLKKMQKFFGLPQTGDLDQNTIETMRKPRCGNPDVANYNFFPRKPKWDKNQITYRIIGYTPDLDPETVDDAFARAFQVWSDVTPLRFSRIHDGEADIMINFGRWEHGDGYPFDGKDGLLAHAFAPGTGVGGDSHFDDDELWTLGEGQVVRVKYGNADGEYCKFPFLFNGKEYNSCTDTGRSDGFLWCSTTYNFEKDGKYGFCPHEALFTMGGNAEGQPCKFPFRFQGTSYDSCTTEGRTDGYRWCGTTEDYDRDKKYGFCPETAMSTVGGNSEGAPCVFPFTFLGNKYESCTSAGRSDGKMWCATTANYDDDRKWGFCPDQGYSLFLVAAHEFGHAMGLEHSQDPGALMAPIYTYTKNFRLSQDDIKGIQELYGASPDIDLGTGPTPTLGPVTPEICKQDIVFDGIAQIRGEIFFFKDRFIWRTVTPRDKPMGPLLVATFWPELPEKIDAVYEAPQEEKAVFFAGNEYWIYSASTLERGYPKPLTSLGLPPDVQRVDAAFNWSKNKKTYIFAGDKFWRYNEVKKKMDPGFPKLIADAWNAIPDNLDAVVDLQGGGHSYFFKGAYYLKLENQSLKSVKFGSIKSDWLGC
Method in brief: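 Human pro-MMP-2 was activated with 2 mM APMA for 1 h at 37 °C. Enzyme and inhibitor (six concentrations, 0.1 nM–100 μM) were preincubated 30 min at 25 °C in Tris-HCl pH 7.5 buffer with NaCl, CaCl2, ZnCl2, Brij-35 and 1% DMSO. Substrate was added to 2.5 μM final, run 2–4 h at 37 °C, and stopped with 3% acetic acid. Fluorescence read at ex 340/em 405 nm, in triplicate; IC50 from percent inhibition versus no-inhibitor controls.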

IC50 [1] [µM] | IC50 (Neutrophil collagenase) [µM] | Activity (Hydroxyapatite) [%] | IC50 [3] [µM] | IC50 [5] [µM] | SMILES | viability at 100 µM [2] [%] | viability at 48 h, 100 µM [4] [%]
> 100 | > 100 | 61.2 | > 100 | 28.2 | O=P(O)(O)C(Nc1ccc(F)cc1)P(=O)(O)O | 80.4 | 94
40 | 52 | 66.4 | > 100 | > 100 | O=P(O)(O)C(Nc1cccc(-c2ccccc2)c1)P(=O)(O)O | 49 | 102
43 | 44 | 66.2 | > 100 | 2.8 | O=P(O)(O)C(Nc1ccc(Oc2ccccc2)cc1)P(=O)(O)O | 44 | 105
> 100 | > 100 | 63.6 | > 100 | 42 | O=P(O)(O)C(Nc1cccc(F)c1)P(=O)(O)O | 84 | 70
69 | 61 | 51.6 | 6 | 6.4 | O=P(O)(O)C(Nc1cccc2ccccc12)P(=O)(O)O | 33 | 98
> 100 | > 100 | 50.3 | > 100 | 20.8 | O=P(O)(O)C(Nc1cccc(C(F)(F)F)c1)P(=O)(O)O | 62 | 83
33.5 | 30 | 60 | > 100 | > 100 | O=P(O)(O)C(Nc1ccc(-c2ccccc2)cc1)P(=O)(O)O | 36 | 88
> 100 | > 100 | 76 | > 100 | 36 | N#Cc1ccc(NC(P(=O)(O)O)P(=O)(O)O)cc1 | 86 | 77
49.5 | 43 | 60.7 | 87 | 2.8 | O=P(O)(O)C(Nc1ccc(Oc2ccc(Br)cc2)cc1)P(=O)(O)O | 15.3 | 90
> 100 | > 100 | 70.1 | > 100 | 37.4 | O=P(O)(O)C(Nc1cccc(Br)c1)P(=O)(O)O | 72 | 67
26 | 15 | 76 | 20 | 20 | O=[N+]([O-])c1ccc(NC(P(=O)(O)O)P(=O)(O)O)cc1 | 76 | 84
76 | 39.9 | 52.1 | 55 | 2.1 | O=P(O)(O)C(Nc1ccc(Oc2ccc(Cl)cc2)cc1)P(=O)(O)O | 73 | 87
> 100 | > 100 | 88 | > 100 | 6.6 | O=P(O)(O)C(Nc1ccc(O)cc1)P(=O)(O)O | 19.5 | 101
> 100 | > 100 | 66.2 | > 100 | 25 | O=[N+]([O-])c1cc(NC(P(=O)(O)O)P(=O)(O)O)ccc1F | 69 | 69
3.9 | 2.4 | 49 | 30 | 6 | O=P(O)(O)C(Nc1ccc(Br)cc1)P(=O)(O)O | 81 | 94
30.5 | 32 | 51.5 | > 100 | 7.2 | O=P(O)(O)C(Sc1ccc(Cl)cc1)P(=O)(O)O [TILUDRONIC ACID] | 14 | 61
> 100 | > 100 | 42.5 | > 100 | 15 | O=P(O)(O)C(Nc1ccc(C(F)(F)F)cc1)P(=O)(O)O | 53 | 100

SMILES | IC50 [1] [µM] | IC50 (Neutrophil collagenase) [µM] | Activity (Hydroxyapatite) [%] | IC50 [3] [µM] | IC50 [5] [µM] | viability at 100 µM [2] [%] | viability at 48 h, 100 µM [4] [%]
O=P(O)(O)C(O)(Cn1ccnc1)P(=O)(O)O [ZOLEDRONIC ACID] | 12.6 | 17.6 |  | 52 | 7 |  | 
O=P(O)(O)C(Nc1ccccc1)P(=O)(O)O [(PHENYLAMINO)METHYLENEDIPHOSPHONIC ACID] | > 100 | > 100 | 58 | > 100 | > 100 | 68 | 96
O=P(O)(O)C(Nc1ccc(Cl)cc1Cl)P(=O)(O)O [2,4-DICHLOROPHENYLAMINOMETHYLENEBISPHOSPHONIC ACID] | > 100 | > 100 | 56.8 | > 100 | > 100 | 59 | 73
O=P(O)(O)C(Nc1ccc(Cl)c(Cl)c1)P(=O)(O)O [3,4-DICHLOROPHENYLAMINOMETHYLENEBISPHOSPHONIC ACID] | 20 | 25.5 | 53.5 | > 100 | > 100 | 81 | 98
O=P(O)(O)C(Nc1ccc(Cl)cc1)P(=O)(O)O [(4-CHLOROPHENYLAMINO)METHYLENEDIPHOSPHONIC ACID] | > 100 | > 100 | 64.2 | > 100 | > 100 | 86 | 97
Cc1ccc(NC(P(=O)(O)O)P(=O)(O)O)cc1 [(P-TOLYLAMINO)METHYLENEDIPHOSPHONIC ACID] | > 100 | 36 | 23.9 | > 100 | > 100 | 83 | 104
O=[N+]([O-])c1cccc(NC(P(=O)(O)O)P(=O)(O)O)c1 [(3-NITROPHENYLAMINO)METHYLENEDIPHOSPHONIC ACID] | > 100 | > 100 | 57.8 | > 100 | 15.5 | 54 | 83
